# Results taken from ChEMBL document CHEMBL2385062, “Metabolism of a potent neuroprotective hydrazide” (Bioorg Med Chem, 2013).
# Assays:
# [1] = Neuroprotective activity in human MC65 cells expressing C-terminal 99 amino acids from […] assessed as reduction in intracellular amyloid beta toxicity after 4 days by MTT assay; format: functional, cell-based; settings: MC65, 96 h
# Summary of the method: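 MC65 cells from confluent cultures were plated at 4 × 10⁵ per 35 mm dish with compounds. Tetracycline was kept present (no induction) or omitted (APP-C99 induced). After 4 days, viability was read by MTT and expressed relative to plus-tetracycline controls. EC50 was calculated from concentration–response curves.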
# HT-22 = assay: Neuroprotective activity in mouse HT22 cells assessed as reduction in glutamate-induced oxidative stress incubated for 30 mins prior to glutamate-challenge measured after 20 hrs by MTT assay
# [2] = Neuroprotective activity in rat primary cortical neurons assessed as reduction in trophic factor withdrawal after 2 days by fluorescent live-dead assay; format: functional, cell-based; settings: cerebral cortex neuron
# Summary of the method: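 Cortical neurons from E18 rat embryos were plated at low density (1 × 10⁶ per 35 mm dish) in serum-free DMEM/F12 with N2 supplement plus compounds. After 2 days, viability was scored with a fluorescent live-dead assay as the percentage of input cells surviving. EC50 was derived from the concentration–response curves.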
# Liver microsomes [3] = assay: Drug metabolism in human liver microsomes assessed as retention time at 5 uM by LC/MS/MS analysis; format: ADME, Microsome
# Summary of the method: (§1)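 Parent at 5 µM was incubated with human or mouse liver microsomes, then extracted with ethyl acetate at zero time or after 5 min. Extracts were separated on a C18 reverse-phase HPLC column and analysed by LC/MS/MS in positive mode over m/z 50–1000. Metabolites were characterised from EPI-scan product ion spectra and CID pathways.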
# Plasma [4] = assay: Drug metabolism in mouse plasma assessed as formation of 3-methoxy benzaldehyde at 5 uM by LC/MS/MS analysis; format: ADME, cell-free
# Liver microsomes [5] = assay: Drug metabolism in human liver microsomes assessed as formation of 3-methoxy benzaldehyde at 5 uM by LC/MS/MS analysis; format: ADME, Microsome; summary of the method: as §1
# [6] = Drug metabolism in mouse liver microsomes assessed as formation of 3-methoxy benzaldehyde at 5 uM by LC/MS/MS analysis; format: ADME, Microsome; summary of the method: as §1
# [7] = Drug metabolism in mouse liver microsomes assessed as metabolite M4 retention time at 5 uM by LC/MS/MS analysis; format: ADME, Microsome; summary of the method: as §1
# [8] = Drug metabolism in mouse liver microsomes assessed as metabolite M5 retention time at 5 uM by LC/MS/MS analysis; format: ADME, Microsome; summary of the method: as §1
# Blood [9] = assay: Drug metabolism in BALB/c mouse blood assessed as metabolite BM1 retention time at 20 mg/kg, iv administered in corn oil by LC/MS/MS analysis; format: ADME, organism-based; parameters: dose 20 mg/kg, route intravenous; settings: in vivo
# Summary of the method: (§2)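 Mice received parent at 20 mg/kg iv, and blood was sampled 20 min later. Metabolites were identified by the same ethyl acetate extraction and LC/MS/MS workflow as for microsomes, using a polar reverse-phase column. Mass shifts were assigned to biotransformations.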
# Blood [10] = assay: Drug metabolism in BALB/c mouse blood assessed as metabolite BM2 retention time at 20 mg/kg, iv administered in corn oil by LC/MS/MS analysis; format: ADME, organism-based; parameters: dose 20 mg/kg, route intravenous; settings: in vivo; summary of the method: as §2
# [11] = Half life in BALB/c mouse brain at 20 mg/kg, orally administered in corn oil by LC/MS/MS analysis; settings: po
# Plasma [12] = assay: Drug metabolism in mouse plasma assessed as formation of 2,4-dimethylaniline at 5 uM by LC/MS/MS analysis; format: ADME, cell-free
# Plasma [13] = assay: Drug metabolism in mouse plasma assessed as formation of 2,4-dimethylhydrazine at 5 uM by LC/MS/MS analysis; format: ADME, cell-free
# [14] = Half life in human liver microsomes at 5 uM by LC/MS/MS analysis in presence of NADPH; format: ADME, Microsome
# Summary of the method: (§3)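 Test compound at 5 µM was incubated at 37 °C with 0.5 mg/mL liver microsomes (human or mouse) in 5 mM phosphate buffer, pH 7.3, with or without 1 mM NADPH. Heat-inactivated microsomes (98 °C, 10 min) served as controls. At 0.1, 2, 5, 10 and 20 min, reactions were stopped with three volumes of ethyl acetate and centrifuged. Parent disappearance in the supernatant was followed by LC/MS/MS.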
# Blood [15] = assay: Drug metabolism in BALB/c mouse blood assessed as retention time at 20 mg/kg, iv administered in corn oil by LC/MS/MS analysis; format: ADME, organism-based; parameters: dose 20 mg/kg, route intravenous; settings: in vivo; summary of the method: as §2
# [16] = Half life in mouse liver microsomes at 5 uM by LC/MS/MS analysis in presence of NADPH; format: ADME, Microsome; summary of the method: as §3
# [17] = Drug metabolism in mouse liver microsomes assessed as formation of 2,4-dimethylaniline at 5 uM by LC/MS/MS analysis; format: ADME, Microsome; summary of the method: as §1
# [18] = Drug metabolism in mouse liver microsomes assessed as formation of 2,4-dimethylhydrazine at 5 uM by LC/MS/MS analysis; format: ADME, Microsome; summary of the method: as §1
# [19] = Half life in BALB/c mouse blood at 20 mg/kg, orally administered in corn oil by LC/MS/MS analysis; settings: po
# Liver microsomes [20] = assay: Drug metabolism in human liver microsomes assessed as formation of 2,4-dimethylhydrazine at 5 uM by LC/MS/MS analysis; format: ADME, Microsome; summary of the method: as §1
# Liver microsomes [21] = assay: Drug metabolism in human liver microsomes assessed as formation of (E)-2,2,2-trifluoro-N-(4-(hydroxymethyl)-2-methylphenyl)-N'-(3-methoxybenzylidene)acetohydrazide at 5 uM by LC/MS/MS analysis; format: ADME, Microsome; summary of the method: as §1
# [22] = Drug metabolism in mouse liver microsomes assessed as (E)-2,2,2-trifluoro-N-(4-(hydroxymethyl)-2-methylphenyl)-N'-(3-methoxybenzylidene)acetohydrazide retention time at 5 uM by LC/MS/MS analysis; format: ADME, Microsome; summary of the method: as §1
# [23] = Drug metabolism in mouse liver microsomes assessed as (E)-N'-(3,4-dihydroxybenzylidene)-N-(2,4-dimethylphenyl)-2,2,2-trifluoroacetohydrazide retention time at 5 uM by LC/MS/MS analysis; format: ADME, Microsome; summary of the method: as §1
# [24] = Drug metabolism in mouse liver microsomes assessed as (E)-N-(2,4-dimethylphenyl)-2,2,2-trifluoro-N'-(3-hydroxybenzyli-dene)acetohydrazide retention time at 5 uM by LC/MS/MS analysis; format: ADME, Microsome; summary of the method: as §1
# Liver microsomes [25] = assay: Drug metabolism in human liver microsomes assessed as formation of (E)-N-(2,4-dimethylphenyl)-2,2,2-trifluoro-N'-(3-hydroxybenzyli-dene)acetohydrazide at 5 uM by LC/MS/MS analysis; format: ADME, Microsome; summary of the method: as §1
# Liver microsomes [26] = assay: Drug metabolism in human liver microsomes assessed as formation of 2,4-dimethylaniline at 5 uM by LC/MS/MS analysis; format: ADME, Microsome; summary of the method: as §1
# Blood [27] = assay: Drug metabolism in BALB/c mouse blood assessed as (E)-N-(2,4-dimethylphenyl)-2,2,2-trifluoro-N'-(3-hydroxybenzyli-dene)acetohydrazide retention time at 20 mg/kg, iv administered in corn oil by LC/MS/MS analysis; format: ADME, organism-based; parameters: dose 20 mg/kg, route intravenous; settings: in vivo; summary of the method: as §2
# [28] = Drug metabolism in mouse liver microsomes assessed as retention time at 5 uM by LC/MS/MS analysis; format: ADME, Microsome; summary of the method: as §1
compound,measurement,setting,value
Cc1ccc(N(/N=C/c2cccc(O)c2)C(=O)C(F)(F)F)c(C)c1,EC50,[1],0.078 µM
same,EC50,HT-22,0.185 µM
same,EC50,[2],0.012 µM
Cc1ccc(N(/N=C/c2ccc(O)c(O)c2)C(=O)C(F)(F)F)c(C)c1,EC50,[1],0.034 µM
same,EC50,HT-22,1 µM
same,EC50,[2],0.031 µM
COc1cccc(/C=N/N(C(=O)C(F)(F)F)c2ccc(CO)cc2C)c1,EC50,[1],0.092 µM
same,EC50,HT-22,0.18 µM
same,EC50,[2],0.32 µM
COc1cccc(/C=N/N(C(=O)C(F)(F)F)c2ccc(C)cc2C)c1 [J147],Retention_time,Liver microsomes [3],10.97 min
same,Drug metabolism,Plasma [4],Not Active
same,Drug metabolism,Liver microsomes [5],Not Active
same,Drug metabolism,[6],Not Active
same,Retention_time,[7],5.96 min
same,Retention_time,[8],6.82 min
same,Retention_time,Blood [9],5.35 min
same,EC50,[1],0.011 µM
same,Retention_time,Blood [10],5.54 min
same,half-life,[11],2.5 h
same,Drug metabolism,Plasma [12],Not Active
same,Drug metabolism,Plasma [13],Not Active
same,half-life at 5 µM,[14],4.5 min
same,Retention_time,Blood [15],9.27 min
same,half-life at 5 µM,[16],< 4 min
same,Drug metabolism,[17],Not Active
same,Drug metabolism,[18],Not Active
same,half-life,[19],2.5 h
same,Drug metabolism,Liver microsomes [20],Not Active
same,Drug metabolism,Liver microsomes [21],Active
same,Retention_time,[22],7.86 min
same,Retention_time,[23],7.6 min
same,Retention_time,[24],8.36 min
same,EC50,HT-22,0.02 µM
same,Drug metabolism,Liver microsomes [25],Active
same,Drug metabolism,Liver microsomes [26],Not Active
same,Retention_time,Blood [27],8.04 min
same,Retention_time,[28],9.49 min
same,EC50,[2],0.033 µM
